Source: PubChem BioAssay (several laboratories)
XBP1 UPR activ = adaptive UPR (XBP1) activation; CHO-XBP1 luciferase reporter, IRE1-XBP1 UPR activation, luminescence; percent of tunicamycin response, DMSO as zero; activation, % at 20 µM; actives 0.33% (n = 330,000); AID 463104;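 active = versus positive control, 20 µM dose yields 30% or more activation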
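Material: CHO cell line with stable XBP1 luciferase reporter; buffer or medium: F12 medium containing 10% fetal bovine serum; compound: single point, 20 µM final compound, 1% DMSO; incubation: 6 h treatment, 37 °C; measured by: glow luminescence from Steady-Glo reagent; evaluation: activation, % of tunicamycin; control set: tunicamycin high, DMSO low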
Cardio protect = protects H9c2 cardiomyocytes from peroxide injury; protection from H2O2 cell death, % at 20 µM; AID 588492; H2O2 injury protection, ATPLite, 2 h; actives 0.63% (n = 360,000);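 active = compounds giving at least 50% protection of heart cells from peroxide-induced death in the single-dose screen, raw or plate-pattern-corrected value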
hiPSC survival = enhancers of human iPSC single-cell survival. hiPSC single-cell survival, ATPlite luminescence; 100% = ROCK inhibitor wells, 0% = DMSO. survival enhancement, % at 20 µM. actives 0.044% (n = 360,000). AID 602274; in the data active = survival enhancement above about 18%;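 note: cells exposed to compounds for 16 hours before the ATP read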
UPR CHOP act = activators of apoptotic arm of unfolded protein response (CHOP). CHO-CHOP luciferase reporter, UPR activation, luminescence; percent of tunicamycin response over DMSO baseline. activation, % at 10 µM. actives 0.34% (n = 330,000). AID 449763;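 active = at 10 µM dose, activation of 40% or more, normalized to positive control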
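assay system = CHO CHOP reporter cells | amount = 500 CHO-CHOP cells per well | buffer or medium = F12 with 10% FBS | incubation = 16-18 h cell attachment, then 6 h compound exposure, 37 °C | detection = luminescence read with Steady-Glo | read-out = percent activation relative to tunicamycin control | controls = tunicamycin high control, DMSO low control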
CHOP inh = CHOP inhibition in unfolded protein response; CHO-K1 CHOP-promoter luciferase, tunicamycin-induced, 15-18 h; inhibition, % at 10 µM; actives 3.8% (n = 220,000); AID 2732;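 active = compounds that reduced the stress-induced luciferase reporter signal by more than about 70% of percent inhibition, limit read from the data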
CHOP UPR conf = confirmation of apoptotic unfolded protein response (CHOP) activators. shares compounds with UPR CHOP act. CHO-CHOP cells, CHOP-luciferase reporter luminescence; percent of tunicamycin response, DMSO as zero. activation, % at 10 µM. actives 64% (n = 1,000). AID 463112; in the data active = activation above about 33%
Of the large screens only hits and unclear results are named; the others gave an inactive call (follow-up assays come after a bar, where shown). This excerpt belongs to a sample that is enriched for hits.

O=C1CN(C(=O)COC(=O)COc2ccccc2)c2ccccc2N1	none (no result: CHOP inh)
O=C(Nc1ccc2c(c1)CN(Cc1ccccc1O)CC2)C1CCCO1 (stereo not given)	none (no result: CHOP inh)
Cc1ccc(S(=O)(=O)N/N=C/c2cccc([N+](=O)[O-])c2)cc1	none
CC1CCCCC1NC(=O)NC(=O)CCl (stereo not given)	UPR CHOP act 42.1 | CHOP UPR conf inactive
COc1ccc(N(C(=O)c2snc(C(N)=O)c2N)C(C(=O)NC2CCCC2)c2ccc3ncccc3c2)cc1 (stereo not given)	none (no result: CHOP inh)
S=C(Nc1ccccc1)Nc1nccs1	UPR CHOP act 103.8 | CHOP UPR conf 59.5
COc1cc(/C=C(\C#N)C(=O)NC2CCCCC2C)ccc1OS(=O)(=O)c1ccc(C)cc1 (stereo not given)	UPR CHOP act 76.1 | CHOP UPR conf inactive
COc1ccc(NC(=O)c2sc(=O)n(Cc3ccc(F)c(Cl)c3)c2C)cc1OC	none (no result: XBP1 UPR activ, UPR CHOP act, CHOP inh)
O=C(c1cccs1)N(C(=O)c1cccs1)c1ccc(Br)cn1	XBP1 UPR activ 85.8, UPR CHOP act 98.0 | CHOP UPR conf 59.0
COc1ccc(/C=C/C(=O)c2ccc(C(=O)/C=C/c3ccc(OC)c(OC)c3)cc2)cc1OC	UPR CHOP act 83.9 (no result: CHOP inh) | CHOP UPR conf 138.2
COC(=O)/C(=C\c1ccc([N+](=O)[O-])o1)NC(=O)c1ccccc1	none
CC(=O)/C(=C/c1ccccc1)C(=O)Nc1ccccc1C	UPR CHOP act 45.5 | CHOP UPR conf 63.8
O=C1CC(c2ccco2)CC(O)=C1C=Nc1cc(Cl)ccc1O (stereo not given)	none
C/C(=N\N=C(/N)SC1CC(=O)N(c2ccc(Cl)cc2)C1=O)c1cccs1 (stereo not given)	none
Oc1c(C(c2ccccn2)N2CCC(Cc3ccccc3)CC2)cc(Cl)c2cccnc12 (stereo not given)	UPR CHOP act 42.8 (no result: Cardio protect, hiPSC survival) | CHOP UPR conf 73.7
COc1cc(CNc2ccc3[nH]c(=O)[nH]c3c2)cc(Br)c1OCc1ccc(F)cc1	UPR CHOP act 67.3 (no result: CHOP inh) | CHOP UPR conf inactive
Oc1[nH]c2ccccc2c1N=NC(=S)N1CCOCC1	UPR CHOP act 253.7 | CHOP UPR conf 229.4
CCOC(=O)C1=CCN(S(=O)(=O)c2ccccc2C)C1c1ccc(Cl)cc1 (stereo not given)	none (no result: XBP1 UPR activ, UPR CHOP act, CHOP inh)
CC(C)C[C@@H](CN)NC(=O)c1nc[nH]c1C(=O)N[C@@H](C)C(=O)CNC[C@H](C)NC(=O)c1nc[nH]c1C(=O)N[C@@H](C)C(=O)O	none (no result: XBP1 UPR activ, UPR CHOP act, CHOP inh)
Cc1ccc(NC(=O)Cn2c(=O)n(CCCCC(=O)NCc3ccco3)c(=O)c3ccccc32)cc1	none
CCOc1ccc2nc(SC3CC(=O)N(c4ccc(C)cc4)C3=O)sc2c1 (stereo not given)	UPR CHOP act 44.8 | CHOP UPR conf 64.6
COc1cc(C(=O)Oc2cc(C)cc(C)c2)cc(OC)c1OC	none
CC1(C)CN(C2CCCCC2)C(=O)[C@H]1CC(=O)Nc1ccc(Br)cc1	none (no result: XBP1 UPR activ, UPR CHOP act, CHOP inh)
Cc1oc2c(O)c(O)ccc2c(=O)c1-c1cnn(-c2ccccc2)c1	Cardio protect 86.8, UPR CHOP act 114.0 | CHOP UPR conf inactive
c1ccc(-c2csc3ncnc(NCc4ccccn4)c23)cc1	none
O=C1C(Cl)=C(NC(=O)c2ccccc2)C(=O)C(Cl)=C1NC(=O)c1ccccc1	UPR CHOP act 86.0 (no result: CHOP inh) | CHOP UPR conf 50.4
COc1cccc(N=Cc2c(O)c3ccccc3oc2=O)c1	XBP1 UPR activ 108.2, UPR CHOP act 100.7 (no result: CHOP inh) | CHOP UPR conf 52.2
O=C(CN1CCN(S(=O)(=O)c2ccc(Cl)cc2)CC1)c1ccc(O)c(O)c1	UPR CHOP act 71.4 (no result: CHOP inh) | CHOP UPR conf inactive
CC1=CN2C(=N)/C(=C/c3cn(CCCOc4ccccc4C)c4ccccc34)C(=O)N=C2S1	UPR CHOP act 44.3 | CHOP UPR conf inactive
O=C(/C=C/c1c(F)cccc1Cl)c1ccc(O)cc1	UPR CHOP act 59.8 | CHOP UPR conf inactive
COC(=O)[C@@]1(Cc2ccc(F)cc2)[C@H]2c3cc(C(=O)N(C)C)n(CCc4c[nH]c5ccc(O)cc45)c3C[C@H]2CN1C(=O)c1ccccc1	none (no result: XBP1 UPR activ, Cardio protect, UPR CHOP act, CHOP inh)
Cc1cc(C)n(-c2nc(NC(C)(C)C)nc(NC(C)(C)C)n2)n1	UPR CHOP act 108.3, CHOP inh 78.4 | CHOP UPR conf 45.3
C[C@H]1Cn2cnc(C(=O)NCc3ccc(CNC(=O)OC(C)(C)C)cc3)c2C(=O)N1	none (no result: XBP1 UPR activ, UPR CHOP act, CHOP inh)
O=C(/C=C/c1ccc(O)c(O)c1)c1ccccc1O	UPR CHOP act 93.1 | CHOP UPR conf 81.3
CC(C)(CC1(C)NC(=O)NC1=O)OCc1ccccc1 (stereo not given)	none (no result: XBP1 UPR activ, UPR CHOP act, CHOP inh)
CCc1ccc(NC2=CC(=O)C(=O)c3ccccc32)cc1	UPR CHOP act 62.3 (no result: CHOP inh) | CHOP UPR conf inactive
